ChEMBL document CHEMBL1124068, “5-Methyl-2-pyrrolidone analogues of oxotremorine as selective muscarinic agonists” (J Med Chem, 1988)
Calls of active or inactive are those of the source.

Tests used:
Cavia porcellus [1] = species: Cavia porcellus; assay: Equilibrium dissociation constant receptor complex, measured in guinea pig urinary bladder; assay type: functional
Cavia porcellus [2] = species: Cavia porcellus; assay: Efficacy relative to that of carbachol; assay type: functional
Mus musculus [3] = assay: Tremorolytic activity administered intraperitoneally to mice; assay type: functional; settings: ip
Outline: (§1)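 Antagonists given ip to groups of six or more male Swiss-Webster mice (24-32 g), six untreated controls; 20 min later iv oxotremorine ED50 for grade 2 intermittent spontaneous tremor found by up-and-down method. Dose doubling oxotremorine ED50 derived by linear regression; values are means ± standard errors.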

Mus musculus [4] = assay: Central muscarinic activity administered intraperitoneally to mice, expressed as hypothermia; assay type: functional; settings: ip
Outline: (§2)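 Rectal temperature (probe ~25 mm) in male Swiss-Webster mice (24-32 g) after ip dosing at 20.5 ± 1.0 °C; six mice per dose, five to six doses, readings every 20 min for 3 h. Maximal fall from pretreatment used; ED50 from logistic fit.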

Cavia porcellus [5] = species: Cavia porcellus; assay: Efficacy relative to that of carbachol (guinea pig urinary bladder); assay type: functional
Cavia porcellus [6] = species: Cavia porcellus; assay: Maximum contractile response relative to that elicited by carbachol was measured in guinea pig urinary bladder; assay type: functional
Outline: (§3)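 Guinea pig bladder strips in Krebs-Henseleit solution (pH 7.4) with 0.3 mM hexamethonium, 37 °C; isotonic recording at 1 g tension; cumulative agonist additions increased by factor 3.16; responses referenced to carbachol.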

Mus musculus [7] = assay: Central muscarinic activity administered intraperitoneally to mice, expressed as analgesia; assay type: functional; settings: ip
Outline: (§4)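 Male Swiss-Webster mice (24-32 g), ip, 20.5 ± 1.0 °C; tail-flick test, 15 s cut-off, groups of ten at three to four dose levels. Reaction time above control mean plus 3 SD counted as increased; ED50 by probit analysis.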

[8] = Acute toxicity administered intraperitoneally to mice; assay type: organism-based; settings: mouse, in vivo, ip
Mus musculus [9] = assay: Muscarinic activity administered intraperitoneally to mice, expressed as salivation; assay type: functional; settings: ip
Outline: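 Male Swiss-Webster mice (24-32 g) dosed ip at 20.5 ± 1.0 °C; salivation judged by pressing mouth onto absorbent tissue; threshold dose estimated by up-and-down method.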

Cavia porcellus [10] = species: Cavia porcellus; assay: Concentration that elicits 50% of its own maximum contractile response in guinea pig urinary bladder; assay type: functional; outline: as §3
Cavia porcellus [11] = species: Cavia porcellus; assay: Maximum contractile response relative to that elicited by carbachol was measured in guinea pig ileum; assay type: functional
Outline: (§5)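 Isolated guinea pig ileum in Tyrode solution (pH 7.4) with 0.3 mM hexamethonium, 37 °C; isotonic contractions at 1 g tension. Cumulative agonist concentration-response curves, concentration raised stepwise by factor 2.15; maxima expressed relative to carbachol.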

Cavia porcellus [12] = species: Cavia porcellus; assay: Equilibrium dissociation constant receptor complex, measured in guinea pig ileum; assay type: functional
Cavia porcellus [13] = species: Cavia porcellus; assay: Concentration that elicits 50% of its own maximum contractile response in guinea pig ileum; assay type: functional; outline: as §5
Mus musculus [14] = assay: Tremorolytic activity administered intraperitoneally to mice; c = no significant blockade was observed; assay type: functional, organism-based; outline: as §1
Mus musculus [15] = assay: Central muscarinic activity administered intraperitoneally to mice, expressed as analgesia; d = no effect was observed; assay type: functional, organism-based; outline: as §4
Mus musculus [16] = assay: Central muscarinic activity administered intraperitoneally to mice, expressed as hypothermia; d = no effect was observed; assay type: functional, organism-based; outline: as §2

For `CC1CCC(=O)N1CC#CCN1CCC1` (centres undefined), the Kd (Cavia porcellus [1]) was 580 nM, the Relative efficacy (Cavia porcellus [2]) was 0.02 and the ED50 (Mus musculus [3]) was 4.6 µmol/kg. For the same compound, the ED50 (Mus musculus [4]) was 4.9 µmol/kg, the Relative efficacy (Cavia porcellus [5]) was 0.022 and the Emax (Cavia porcellus [6]) was 21.4. The ED50 (Mus musculus [7]) was 0.71 µmol/kg, the LD50 [8] was 192 µmol/kg and the ED50 (Mus musculus [9]) was 1.3 µmol/kg. For the same compound, the EC50 (Cavia porcellus [10]) was 4600 nM, the Emax (Cavia porcellus [11]) was 90 and the Kd (Cavia porcellus [12]) was 520 nM. It also gave an EC50 (Cavia porcellus [13]) of 230 nM.
With `CC1CCC(=O)N1CC#CC[N+](C)(C)C.[I-]` (centres undefined) the Kd (Cavia porcellus [1]) was 2800 nM, the Relative efficacy (Cavia porcellus [2]) was 0.057 and the ED50 (Mus musculus [14]) was “inactive”. The ED50 (Mus musculus [15]) was “inactive”, the ED50 (Mus musculus [16]) was “inactive” and the Relative efficacy (Cavia porcellus [5]) was 0.062. It also gave an Emax (Cavia porcellus [6]) of 71.4, an LD50 [8] of 33.6 µmol/kg and an ED50 (Mus musculus [9]) of 12 µmol/kg. For the same compound, the EC50 (Cavia porcellus [10]) was 2000 nM, the Emax (Cavia porcellus [11]) was 100 and the Kd (Cavia porcellus [12]) was 1700 nM. The EC50 (Cavia porcellus [13]) was 180 nM.
In the case of `CC1CCC(=O)N1CC#CCN1CCCC1` (centres undefined), the ED50 (Mus musculus [3]) is reported as 0.36 µmol/kg and the LD50 [8] is reported as 107 µmol/kg.
Compound `CC1CCC(=O)N1CC#CCN(C)C` (centres undefined) has a Kd (Cavia porcellus [1]) of 11800 nM, a Relative efficacy (Cavia porcellus [2]) of 0.04 and an ED50 (Mus musculus [3]) of 22.8 µmol/kg. For the same compound, the ED50 (Mus musculus [4]) was 13.1 µmol/kg, the Relative efficacy (Cavia porcellus [5]) was 0.064 and the Emax (Cavia porcellus [6]) was 58.1. The ED50 (Mus musculus [7]) was 1.5 µmol/kg, the LD50 [8] was 402 µmol/kg and the ED50 (Mus musculus [9]) was 4 µmol/kg. It also gave an EC50 (Cavia porcellus [10]) of 15000 nM, an Emax (Cavia porcellus [11]) of 102 and a Kd (Cavia porcellus [12]) of 4300 nM. For the same compound, the EC50 (Cavia porcellus [13]) was 910 nM.
Work on `CN1[C@@H]2CC[C@H]1C[C@@H](OC(=O)C(CO)c1ccccc1)C2` (some centres undefined) [ATROPINE] yielded an ED50 (Mus musculus [3]) of 0.57 µmol/kg.
In the case of `CC[N+](C)(C)CC#CCN1C(=O)CCC1C.[I-]` (centres undefined), the Kd (Cavia porcellus [1]) is reported as 3500 nM, the Relative efficacy (Cavia porcellus [2]) is reported as 0.0036 and the ED50 (Mus musculus [14]) is reported as “No significant blockade”. It also gave an Emax (Cavia porcellus [6]) of 0, an LD50 [8] of 176 µmol/kg and an Emax (Cavia porcellus [11]) of 28.7. The Kd (Cavia porcellus [12]) was 4900 nM and the EC50 (Cavia porcellus [13]) was 3200 nM.
With `CCN(CC)CC#CCN1C(=O)CCC1C` (centres undefined) the Kd (Cavia porcellus [1]) was 2100 nM, the ED50 (Mus musculus [3]) was 5.1 µmol/kg and the Emax (Cavia porcellus [6]) was 0. For the same compound, the LD50 [8] was 720 µmol/kg, the Emax (Cavia porcellus [11]) was 0 and the Kd (Cavia porcellus [12]) was 1100 nM.
`CCN(C)CC#CCN1C(=O)CCC1C` (centres undefined) gave a Kd (Cavia porcellus [1]) of 2500 nM, an ED50 (Mus musculus [3]) of 6.7 µmol/kg and an Emax (Cavia porcellus [6]) of 0. The LD50 [8] was 636 µmol/kg, the Emax (Cavia porcellus [11]) was 0 and the Kd (Cavia porcellus [12]) was 1800 nM.
Compound `O=C1CCCN1CC#CCN1CCCC1` [OXOTREMORINE] has an ED50 (Mus musculus [4]) of 0.22 µmol/kg, an ED50 (Mus musculus [7]) of 0.05 µmol/kg and an ED50 (Mus musculus [9]) of 0.29 µmol/kg.
For `C[N+](C)(C)CCOC(N)=O.[Cl-]` [CARBACHOL], the Kd (Cavia porcellus [1]) was 17000 nM, the Relative efficacy (Cavia porcellus [2]) was 1 and the Relative efficacy (Cavia porcellus [5]) was 1. It also gave an Emax (Cavia porcellus [6]) of 100, an EC50 (Cavia porcellus [10]) of 900 nM and an Emax (Cavia porcellus [11]) of 100. It also gave a Kd (Cavia porcellus [12]) of 14100 nM and an EC50 (Cavia porcellus [13]) of 110 nM.
For `CC(=O)N(C)C(C)C#CCN1CCCC1` (centres undefined), the Kd (Cavia porcellus [1]) was 140 nM, the Relative efficacy (Cavia porcellus [2]) was 0.012 and the ED50 (Mus musculus [3]) was 0.63 µmol/kg. For the same compound, the ED50 (Mus musculus [4]) was 0.75 µmol/kg, the Emax (Cavia porcellus [6]) was under 5 and the ED50 (Mus musculus [7]) was 0.37 µmol/kg. It also gave an LD50 [8] of 665 µmol/kg, an ED50 (Mus musculus [9]) of 0.65 µmol/kg and an Emax (Cavia porcellus [11]) of 82.6. It also gave a Kd (Cavia porcellus [12]) of 240 nM and an EC50 (Cavia porcellus [13]) of 190 nM.
